Results on 5 molecules are retold here after ChEMBL document CHEMBL1151265, “Steroidal saponins from Smilax medica and their antifungal activity” (2005).

Holding throughout (format): functional
For test [1], the system named is Candida albicans. Put plainly: Antifungal activity against Candida albicans after 48 hrs by spectrophotometry. The following applies: for MIC: Candida albicans, 48 h. The gist of the method: (§1)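 Broth microdilution MIC against pathogenic human yeast strains. Saponin in malt extract broth (malt extract 15 g, peptone 5 g per L), final 3.12-200 µg/mL, serial dilution, triplicate wells. Each well inoculated with 10 µL of 10^4 CFU/mL suspension, incubated 30 °C for 48 h, growth read at 630 nm. MIC is the lowest concentration with no visible growth.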

Test [2] deals with Candida tropicalis. As to the kind of experiment: Antifungal activity against Candida tropicalis after 48 hrs by spectrophotometry. The following applies: for MIC: Candida tropicalis, 48 h. An outline of the steps:
as §1

The test system of test [3] is Nakaseomyces glabratus. Put plainly: Antifungal activity against Candida glabrata after 48 hrs by spectrophotometry. The following applies: for MIC: Nakaseomyces glabratus, 48 h. The gist of the method: as §1

Structures are written as SMILES. ≈ marks a conversion by molar mass, not a printed value.

By MIC is commonly meant the smallest concentration in the dilution series that meets the test's criterion for growth inhibition. A high value points to weaker potency.

Regarding `C[C@@H]1CC[C@@]2(OC1)O[C@H]1C[C@H]3[C@@H]4CC[C@@H]5C[C@@H](O[C@@H]6O[C@H](CO[C@@H]7O[C@H](CO)[C@@H](O)[C@H](O)[C@H]7O)[C@@H](O[C@@H]7O[C@H](CO)[C@@H](O)[C@H](O)[C@H]7O)[C@H](O)[C@H]6O[C@@H]6O[C@H](CO)[C@@H](O)[C@H](O)[C@H]6O)CC[C@]5(C)[C@H]4CC[C@]3(C)[C@H]1[C@@H]2C`, the MIC stood at 25 µg/mL (≈ 23.5 µM) in test [1], 50 µg/mL (≈ 46.9 µM) in test [2] and 12.5 µg/mL (≈ 11.7 µM) in test [3].
Turning to `C[C@@H]1CC[C@@]2(OC1)O[C@H]1C[C@H]3[C@@H]4CC[C@@H]5C[C@@H](O[C@@H]6O[C@H](CO[C@@H]7O[C@H](CO)[C@@H](O)[C@H](O)[C@H]7O)[C@@H](O[C@@H]7O[C@H](CO)[C@@H](O)[C@H](O)[C@H]7O)[C@H](O)[C@H]6O)CC[C@]5(C)[C@H]4CC[C@]3(C)[C@H]1[C@@H]2C`, the figures for the MIC in test [1], in test [2] and in test [3] were 25 µg/mL (≈ 27.7 µM), 50 µg/mL (≈ 55.4 µM) and 12.5 µg/mL (≈ 13.8 µM), respectively.
With `CO[C@]1(CC[C@@H](C)CO[C@@H]2O[C@H](CO)[C@@H](O)[C@H](O)[C@H]2O)O[C@H]2C[C@H]3[C@@H]4CC[C@@H]5C[C@@H](O[C@@H]6O[C@H](CO[C@@H]7O[C@H](CO)[C@@H](O)[C@H](O)[C@H]7O)[C@@H](O[C@@H]7O[C@H](CO)[C@@H](O)[C@H](O)[C@H]7O)[C@H](O)[C@H]6O[C@@H]6O[C@H](CO)[C@@H](O)[C@H](O)[C@H]6O)CC[C@]5(C)[C@H]4CC[C@]3(C)[C@H]2[C@@H]1C`, the Activity in test [1], in test [2] and in test [3] was more than 200 µg/mL throughout.
Regarding `C[C@@H]1CC[C@@]2(OC1)O[C@H]1C[C@H]3[C@@H]4CC[C@@H]5C[C@@H](O[C@@H]6O[C@H](CO[C@@H]7O[C@H](CO)[C@@H](O)[C@H](O)[C@H]7O)[C@@H](O)[C@H](O)[C@H]6O[C@@H]6O[C@H](CO)[C@@H](O)[C@H](O)[C@H]6O)CC[C@]5(C)[C@H]4CC[C@]3(C)[C@H]1[C@@H]2C` [DISPOROSIDE A], the MIC worked out at 25 µg/mL (≈ 27.7 µM) in test [1], 50 µg/mL (≈ 55.4 µM) in test [2] and 25 µg/mL (≈ 27.7 µM) in test [3].
As to `CC(=O)N1CCN(c2ccc(OCC3COC(Cn4ccnc4)(c4ccc(Cl)cc4Cl)O3)cc2)CC1` (stereo not given) [KETOCONAZOLE], the figures for the minimal inhibitory concentration (MIC) in test [1], in test [2] and in test [3] were 0.78 µg/mL (≈ 1.47 µM), 1.56 µg/mL (≈ 2.94 µM) and 0.78 µg/mL (≈ 1.47 µM), respectively.
